The text below walks through data of ChEMBL document CHEMBL1949672 (J Med Chem, 2012).

Assay [1] addresses T1, Adenosine receptor A2a (Homo sapiens, UniProt P29274). Description: Agonist activity at human A2A adenosine receptor expressed in CHO cells assessed as stimulation of forskolin-induced cAMP production at 10 uM preincubated for 45 mins prior forskolin treatment measured after 15 mins by liquid scintillation spectrometry relative to 2-[p-(2-carboxyethyl)phenylethylamino]-5'-N-ethylcarboxamido-adenosine. The format is functional, cell-based. In a few lines:
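CHO cells expressing human A2A AR; test compound at a single concentration of 10 µM; cyclic AMP production measured and expressed as mean percentage of the response to the full agonist CGS21680 (10 µM).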
Background: Changes in cAMP serve as a functional read-out for many G protein-coupled receptors.

A further assay concerns the target T2, Adenosine receptor A3 (Homo sapiens, UniProt P0DMS8).
T2 sequence (P0DMS8 whole entry): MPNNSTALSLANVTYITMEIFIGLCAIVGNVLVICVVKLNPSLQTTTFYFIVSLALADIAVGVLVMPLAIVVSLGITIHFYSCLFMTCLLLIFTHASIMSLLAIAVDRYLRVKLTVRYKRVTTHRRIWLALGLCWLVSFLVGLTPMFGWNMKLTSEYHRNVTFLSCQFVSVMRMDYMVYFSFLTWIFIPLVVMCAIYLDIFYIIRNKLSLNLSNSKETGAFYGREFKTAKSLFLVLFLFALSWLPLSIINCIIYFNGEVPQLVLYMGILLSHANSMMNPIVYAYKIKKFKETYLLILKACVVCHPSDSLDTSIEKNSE
Description: Displacement of [125I]N6-(4-amino-3-iodobenzyl)adenosine-5'-N-methyluronamide from human A3 adenosine receptor expressed in CHO cell membranes after 60 mins. (In a radioligand displacement assay an active substance lowers the binding of a labelled ligand.)

The target of another assay is T3, Adenosine receptor A1 (Homo sapiens, UniProt P30542).
T3 sequence (P30542 whole entry): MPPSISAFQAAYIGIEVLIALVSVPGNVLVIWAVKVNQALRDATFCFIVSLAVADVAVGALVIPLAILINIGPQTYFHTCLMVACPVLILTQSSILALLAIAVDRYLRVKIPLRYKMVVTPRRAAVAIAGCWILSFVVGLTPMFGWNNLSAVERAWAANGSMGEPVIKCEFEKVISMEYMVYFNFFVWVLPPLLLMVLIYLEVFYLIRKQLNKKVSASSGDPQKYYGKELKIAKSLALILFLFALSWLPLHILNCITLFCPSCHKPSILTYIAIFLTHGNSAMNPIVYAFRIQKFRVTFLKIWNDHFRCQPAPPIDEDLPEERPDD
The experiment in a line: Displacement of [3H]N6-phenylisopropyladenosine from human A1 adenosine receptor expressed in CHO cell membranes after 60 mins. An outline of the steps:
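Membranes (40 µg/tube) from CHO cells stably expressing human A1 AR were incubated with 1 nM [3H]R-PIA in 50 mM Tris·HCl pH 7.4 with 10 mM MgCl2, at 25°C for 60 min. Nonspecific binding was defined with 10 µM CPA.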

In assay [2] the target is T1, Adenosine receptor A2a. The experiment in a line: Displacement of [3H]2-[p-(2-carboxyethyl)phenylethylamino]-5'-N-ethylcarboxamido-adenosine from human A2A adenosine receptor expressed in HEK293 cell membranes after 60 mins.
Assay [3] concerns the target T1, Adenosine receptor A2a. The experiment in a line: Binding affinity to A2A adenosine receptor.
Assay [4] in a line: Displacement of [1251]PAPAAPEC from A2A adenosine receptor expressed in bovine striatal membranes after 1 hr by gamma counting. Type of assay: cell membranes, Bos taurus, Striatum, Membrane.

T1 sequence (P29274 whole entry): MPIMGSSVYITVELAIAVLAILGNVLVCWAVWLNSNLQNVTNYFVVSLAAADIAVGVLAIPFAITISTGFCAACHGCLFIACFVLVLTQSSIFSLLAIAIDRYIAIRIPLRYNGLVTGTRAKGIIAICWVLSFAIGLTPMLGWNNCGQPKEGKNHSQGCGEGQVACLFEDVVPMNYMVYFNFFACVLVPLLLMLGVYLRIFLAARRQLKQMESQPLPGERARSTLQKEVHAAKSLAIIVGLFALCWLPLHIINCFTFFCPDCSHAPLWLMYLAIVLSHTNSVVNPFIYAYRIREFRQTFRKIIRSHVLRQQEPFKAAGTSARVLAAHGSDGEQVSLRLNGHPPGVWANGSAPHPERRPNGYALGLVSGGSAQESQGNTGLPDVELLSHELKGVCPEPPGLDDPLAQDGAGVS

For the compound `CCNC(=O)[C@H]1O[C@@H](n2cnc3c(N)nc(NCCc4ccc(CCC(=O)N[C@@H](Cc5c[nH]cn5)C(=O)O)cc4)nc32)[C@H](O)[C@@H]1O`, the Emax at Adenosine receptor A2a [1] came out at 105%.

As to `CCNC(=O)[C@H]1O[C@@H](n2cnc3c(N)nc(NCCc4ccc(CCC(=O)N[C@H](Cc5c[nH]c6ccccc56)C(=O)O)cc4)nc32)[C@H](O)[C@@H]1O`, the values for the Ki at Adenosine receptor A3, on Adenosine receptor A1 and at Adenosine receptor A2a [2] were 520 nM, 2160 nM and 130 nM, respectively. Further, the maximal response (Emax) on Adenosine receptor A2a [1] turned out to be 113%.

In the case of `O=C(NCCN1CCCCC1)c1nc(NCC(c2ccccc2)c2ccccc2)c2ncn([C@@H]3O[C@H](CO)[C@@H](O)[C@H]3O)c2n1`, the inhibition constant (Ki) at Adenosine receptor A2a [3] came to 20.1 nM.

For the compound `CCNC(=O)[C@H]1O[C@@H](n2cnc3c(N)nc(NCCc4ccc(CCC(=O)N[C@@H](Cc5cnc[nH]5)C(=O)O)cc4)nc32)[C@H](O)[C@@H]1O`, the Ki is 830 nM at Adenosine receptor A3, 1000 nM at Adenosine receptor A1 and 110 nM on Adenosine receptor A2a [2].

In assay [4], `CCNC(=O)[C@H]1O[C@@H](n2cnc3c(N)nc(NCCc4ccc(CCC(=O)NCCNC(=S)Nc5ccc(N=C=S)cc5)cc4)nc32)[C@H](O)[C@@H]1O` had an inhibition constant (Ki) of 7.1 nM.

Consider `CCNC(=O)[C@H]1O[C@@H](n2cnc3c(N)nc(NCCc4ccc(CCC(=O)N[C@@H](Cc5c[nH]c6ccccc56)C(=O)O)cc4)nc32)[C@H](O)[C@@H]1O`, for which the Ki on Adenosine receptor A3 amounted to 200 nM; on Adenosine receptor A1, 1060 nM; at Adenosine receptor A2a [2], 71.7 nM. Besides, on Adenosine receptor A2a [1], the Emax amounted to 95.8%.

For the compound `COc1cc(OC)cc([C@@H](CNc2ncnc3c2ncn3[C@@H]2O[C@H](CO)[C@@H](O)[C@H]2O)c2ccccc2C)c1`, the Ki at Adenosine receptor A2a [3] is 168 nM.

Take `CCNC(=O)[C@H]1O[C@@H](n2cnc3c(N)nc(NCCc4ccc(CCC(=O)N[C@H](Cc5ccccc5)C(=O)O)cc4)nc32)[C@H](O)[C@@H]1O`: the Ki was determined as 140 nM at Adenosine receptor A3, 550 nM at Adenosine receptor A1 and 34 nM at Adenosine receptor A2a [2]. Moreover, the Emax on Adenosine receptor A2a [1] is 93.4%.

On to `CCNC(=O)[C@H]1O[C@@H](n2cnc3c(N)nc(NCCc4ccc(CCC(=O)N[C@H](CCCN=C(N)N)C(=O)O)cc4)nc32)[C@H](O)[C@@H]1O`, for which the results for the inhibitory constant (Ki) on Adenosine receptor A3, on Adenosine receptor A1 and on Adenosine receptor A2a [2] were 220 nM, 990 nM and 50 nM, respectively.

In the case of `CCNC(=O)[C@H]1O[C@@H](n2cnc3c(N)nc(NCCc4ccc(CCC(=O)N[C@@H](Cc5c[nH]c6ccccc56)C(=O)OC)cc4)nc32)[C@H](O)[C@@H]1O`, the inhibition constant (Ki) on Adenosine receptor A3 was found to be 140 nM; on Adenosine receptor A1, 1670 nM; on Adenosine receptor A2a [2] it was 87.2 nM. On Adenosine receptor A2a [1], the Emax stood at 104%.

`CCNC(=O)[C@H]1O[C@@H](n2cnc3c(N)nc(NCCc4ccc(CCC(=O)N[C@@H](Cc5ccccc5)C(=O)O)cc4)nc32)[C@H](O)[C@@H]1O`: the values for the Ki at Adenosine receptor A3, at Adenosine receptor A1 and at Adenosine receptor A2a [2] were 260 nM, 640 nM and 63.7 nM, respectively. Further, on Adenosine receptor A2a [1], the Emax amounted to 103%.

Regarding `CCNC(=O)[C@H]1O[C@@H](n2cnc3c(N)nc(NCCc4ccc(CCC(=O)N[C@H](Cc5ccccc5)C(=O)OC)cc4)nc32)[C@H](O)[C@@H]1O`, the inhibitory constant (Ki) at Adenosine receptor A1 is 1230 nM; on Adenosine receptor A2a [2], 84.3 nM. The Emax at Adenosine receptor A2a [1] was 92.6%.

Compound `CCNC(=O)[C@H]1C[C@@H](n2cnc3c(N[C@H](CC)Cc4sccc4Cl)ccnc32)[C@H](O)[C@@H]1O` registered an inhibition constant Ki on Adenosine receptor A2a [3] of 56 nM.

As to `CCNC(=O)[C@H]1O[C@@H](n2cnc3c(N)nc(NCCc4ccc(CCC(=O)N[C@@H](Cc5ccccc5)C(=O)OC)cc4)nc32)[C@H](O)[C@@H]1O`, the inhibition constant Ki was found to be 1080 nM on Adenosine receptor A1 and 160 nM on Adenosine receptor A2a [2]. Besides, the maximum response (Emax) at Adenosine receptor A2a [1] was found to be 111%.

Regarding `CCNC(=O)[C@H]1O[C@@H](n2cnc3c(N)nc(NCCc4ccc(CCC(=O)N[C@@H](CCCNC(=N)N)C(=O)O)cc4)nc32)[C@H](O)[C@@H]1O`, on Adenosine receptor A2a [1], the maximum response (Emax) stood at 94.5%.

For `CCNC(=O)[C@H]1O[C@@H](n2cnc3c(N)nc(NCCc4ccc(CCC(=O)N[C@H](CCCNC(=N)N)C(=O)O)cc4)nc32)[C@H](O)[C@@H]1O`, on Adenosine receptor A2a [1], the maximal effect (Emax) worked out at 94.7%.

Take `CCNC(=O)[C@H]1O[C@@H](n2cnc3c(N)nc(NCCc4ccc(CCC(=O)N[C@@H](CCCN=C(N)N)C(=O)O)cc4)nc32)[C@H](O)[C@@H]1O`: the inhibition constant (Ki) came to 620 nM on Adenosine receptor A3, 1110 nM on Adenosine receptor A1 and 100 nM at Adenosine receptor A2a [2].

For `CCNC(=O)[C@H]1O[C@@H](n2cnc3c(N)nc(NCCc4ccc(CCC(=O)N[C@H](Cc5c[nH]c6ccccc56)C(=O)OC)cc4)nc32)[C@H](O)[C@@H]1O`, the inhibitory constant (Ki) came out at 250 nM on Adenosine receptor A3, 1610 nM at Adenosine receptor A1 and 130 nM at Adenosine receptor A2a [2]. For the same compound, on Adenosine receptor A2a [1], the Emax was found to be 119%.

As to `CCNC(=O)[C@H]1O[C@@H](n2cnc3c(N)nc(NCCc4ccc(CCC(=O)N[C@H](CC(=O)O)C(=O)O)cc4)nc32)[C@H](O)[C@@H]1O`, the Ki at Adenosine receptor A3 is 790 nM; on Adenosine receptor A1, 1180 nM; on Adenosine receptor A2a [2], 110 nM. At Adenosine receptor A2a [1], the Emax was determined as 94.3%.

Regarding `CCNC(=O)[C@H]1O[C@@H](n2cnc3c(N)nc(NCCc4ccc(CCC(=O)N[C@H](Cc5c[nH]cn5)C(=O)O)cc4)nc32)[C@H](O)[C@@H]1O`, the Ki on Adenosine receptor A3 was determined as 320 nM; at Adenosine receptor A1 it was 350 nM; at Adenosine receptor A2a [2], 40 nM. For the same compound, on Adenosine receptor A2a [1], the maximal effect (Emax) was found to be 106%.

In the case of `CCNC(=O)[C@H]1O[C@@H](n2cnc3c(N)nc(NCCc4ccc(CCC(=O)N[C@@H](CC(=O)O)C(=O)O)cc4)nc32)[C@H](O)[C@@H]1O`, the Ki came out at 1460 nM on Adenosine receptor A3, 1900 nM on Adenosine receptor A1 and 180 nM on Adenosine receptor A2a [2]. Besides, the maximal response (Emax) on Adenosine receptor A2a [1] amounted to 94.8%.

For orientation: Emax means the size of the effect at its maximum, as opposed to the concentration needed. Broadly, the Ki is a dissociation constant, usually derived from enzyme kinetics or from competition with a known ligand.
